Data published in paper PMC4615699 (Cell, 2015).

Tests used:
PTGS1 = PTGS1 (Mus musculus, UniProt P22437); assay: In situ competitive SILAC profiling of A-DA labeling, PTGS1 in Neuro2a cells; type: cell-based; details: drug 25 μM, A-DA 5 μM, 30 min
[1] = target: T1, recombinant, purified human NUCB1 (hNUCB1) (Homo sapiens, UniProt Q02818); assay: NUCB1 FluoPol assay with Fl-AEA probe; type: binding; details: for suppression of the NUCB1-FluoPol signal by lipids: concentration-dependent
T1 sequence (Q02818 27-461): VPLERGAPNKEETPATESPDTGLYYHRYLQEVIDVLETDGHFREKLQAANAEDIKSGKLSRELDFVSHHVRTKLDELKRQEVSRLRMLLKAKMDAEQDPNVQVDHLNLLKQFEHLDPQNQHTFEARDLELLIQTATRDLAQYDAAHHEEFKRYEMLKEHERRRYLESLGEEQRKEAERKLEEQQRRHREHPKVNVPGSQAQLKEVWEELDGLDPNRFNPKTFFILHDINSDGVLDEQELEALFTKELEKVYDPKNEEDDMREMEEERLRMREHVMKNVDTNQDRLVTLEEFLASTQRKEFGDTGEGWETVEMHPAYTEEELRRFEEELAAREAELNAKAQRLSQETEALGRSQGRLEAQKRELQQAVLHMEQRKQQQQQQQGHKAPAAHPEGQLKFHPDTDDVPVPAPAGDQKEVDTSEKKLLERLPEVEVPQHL
How it was run: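 Fluorescence polarization readout using purified recombinant human NUCB1 and fluorescent arachidonoyl probe Fl-AEA. Lipid competitors were titrated for concentration-dependent loss of polarization signal. Mean ± SD from at least three independent experiments.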

NENF = NENF (Homo sapiens, UniProt Q9UMX5); type: binding; details: competitors 1–100 μM; NENF-transfected HEK293T lysates
NENF, sequence (Q9UMX5 32-172, species assumed): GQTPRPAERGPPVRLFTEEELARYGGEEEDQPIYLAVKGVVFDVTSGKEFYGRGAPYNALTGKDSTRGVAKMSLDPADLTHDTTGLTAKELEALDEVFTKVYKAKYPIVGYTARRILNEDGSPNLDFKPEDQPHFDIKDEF

NUCB1 [2] = target: T2, NUCB1 (Homo sapiens, UniProt Q02818); type: binding; details: AEA-DA 5.0 μM; lipids 20×
T2 sequence (Q02818 27-461): T1 sequence (Q02818 27-461)
How it was run: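 Performed in vitro in lysates of NUCB1-transfected HEK293T cells, with AEA-DA probe and lipid competitors. Labeled proteomes (1.0 mg/mL) were CuAAC-conjugated to rhodamine-azide for 1 h at room temperature, quenched in SDS loading buffer, separated on 10% SDS-PAGE and detected by in-gel fluorescence.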

EBP = EBP (Mus musculus, UniProt P70245); assay: In situ drug profiling with lipid probes, EBP; type: cell-based; details: 5 μM drug
EBP, sequence (P70245 whole entry): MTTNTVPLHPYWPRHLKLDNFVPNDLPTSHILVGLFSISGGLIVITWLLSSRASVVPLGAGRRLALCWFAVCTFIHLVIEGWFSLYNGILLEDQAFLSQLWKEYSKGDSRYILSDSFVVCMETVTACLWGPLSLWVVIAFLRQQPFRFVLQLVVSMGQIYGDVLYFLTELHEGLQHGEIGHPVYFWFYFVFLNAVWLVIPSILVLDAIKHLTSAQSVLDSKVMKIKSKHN

[3] = target: recombinantly expressed TMEM97 (Homo sapiens, UniProt Q5BJF2); type: cell-based; details: transfected HEK293T cells
recombinantly expressed TMEM97, sequence (Q5BJF2 whole entry): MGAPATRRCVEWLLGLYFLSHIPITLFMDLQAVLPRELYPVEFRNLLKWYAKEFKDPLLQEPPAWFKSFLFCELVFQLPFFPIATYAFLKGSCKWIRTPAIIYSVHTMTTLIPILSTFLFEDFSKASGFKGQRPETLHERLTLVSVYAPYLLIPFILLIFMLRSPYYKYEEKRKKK
How it was run: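 Transfected HEK293T cells (2.5 × 10^6 per 6-cm plate, grown 18-24 h) were washed in DPBS. They then received AEA-DA plus competitor or vehicle in serum-free media for 30 min at 37 °C, followed by 365 nm UV for 10 min at 4 °C. Lysates at 1.0 mg/mL were clicked to rhodamine-azide (TBTA, CuSO4, TCEP; 1 h, room temperature), resolved by 10% SDS-PAGE and read by in-gel fluorescence scanning.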

LSS = LSS (Homo sapiens, UniProt P48449); assay: In situ drug profiling with lipid probes, LSS; type: cell-based; details: 5 μM drug
TMEM97 = TMEM97 (Mus musculus, UniProt Q8VD00); assay: In situ drug profiling with lipid probes, TMEM97; type: cell-based
TMEM97, sequence (Q8VD00 whole entry): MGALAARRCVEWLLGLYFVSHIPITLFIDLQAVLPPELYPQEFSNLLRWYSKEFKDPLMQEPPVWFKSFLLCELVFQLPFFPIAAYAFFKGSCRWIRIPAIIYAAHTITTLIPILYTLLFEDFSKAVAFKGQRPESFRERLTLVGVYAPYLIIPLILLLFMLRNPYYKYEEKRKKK

[4] = target: aldose reductase-related protein 2 (AKR1B8) (Mus musculus, UniProt P45377); assay: In situ competitive SILAC profiling of A-DA labeling, AKR1B8 in Neuro2a cells; type: cell-based; details: drug 25 μM, A-DA 5 μM
aldose reductase-related protein 2 (AKR1B8), sequence (P45377 whole entry): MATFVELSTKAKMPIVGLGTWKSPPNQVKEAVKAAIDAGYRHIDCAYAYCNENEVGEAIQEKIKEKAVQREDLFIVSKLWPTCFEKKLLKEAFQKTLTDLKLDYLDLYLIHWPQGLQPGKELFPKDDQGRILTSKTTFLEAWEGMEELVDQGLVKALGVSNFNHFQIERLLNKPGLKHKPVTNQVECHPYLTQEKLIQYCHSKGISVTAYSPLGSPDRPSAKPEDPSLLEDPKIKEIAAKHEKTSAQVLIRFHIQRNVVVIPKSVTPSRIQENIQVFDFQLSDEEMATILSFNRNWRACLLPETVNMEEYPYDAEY

[5] = system: PMA-stimulated A549 cells; assay: Conversion of exogenous AEA to PGF2α-EA in PMA-stimulated A549 cells; type: cell-based, human; details: AEA 20 μM, 30 min; MJN228, KML110 5 and 25 μM; others 25 μM
How it was run: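 A549 cells stimulated with PMA were treated with test compound or DMSO. Exogenous AEA (20 μM, 30 min) was then added and prostamide PGF2α-EA formation was measured. Mean ± SEM, n = 3-4 per group.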

PTGS2 = PTGS2 (Homo sapiens, UniProt P35354); details: drug 25 μM, A-DA 5 μM, 30 min, A549
PTGS2, sequence (P35354 18-604): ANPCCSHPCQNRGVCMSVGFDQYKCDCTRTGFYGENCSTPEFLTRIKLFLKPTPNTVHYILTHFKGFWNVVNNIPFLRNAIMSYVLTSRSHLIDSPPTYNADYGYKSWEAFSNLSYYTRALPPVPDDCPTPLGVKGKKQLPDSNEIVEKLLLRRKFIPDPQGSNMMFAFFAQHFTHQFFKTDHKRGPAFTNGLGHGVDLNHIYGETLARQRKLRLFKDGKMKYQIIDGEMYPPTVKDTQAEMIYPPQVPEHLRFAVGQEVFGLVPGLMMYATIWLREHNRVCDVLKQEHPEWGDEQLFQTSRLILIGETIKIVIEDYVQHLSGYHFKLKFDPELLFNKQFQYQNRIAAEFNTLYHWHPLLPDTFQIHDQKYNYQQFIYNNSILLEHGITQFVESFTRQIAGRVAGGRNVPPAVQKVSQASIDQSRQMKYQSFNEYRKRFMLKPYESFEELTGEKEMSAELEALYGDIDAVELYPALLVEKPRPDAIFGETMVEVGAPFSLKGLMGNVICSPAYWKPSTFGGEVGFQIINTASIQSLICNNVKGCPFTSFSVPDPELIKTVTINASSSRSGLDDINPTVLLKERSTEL

ferrochelatase (FECH) = ferrochelatase (FECH) (Mus musculus, UniProt P22315); assay: In situ drug profiling with lipid probes, FECH; type: cell-based
ferrochelatase (FECH), sequence (P22315 54-422): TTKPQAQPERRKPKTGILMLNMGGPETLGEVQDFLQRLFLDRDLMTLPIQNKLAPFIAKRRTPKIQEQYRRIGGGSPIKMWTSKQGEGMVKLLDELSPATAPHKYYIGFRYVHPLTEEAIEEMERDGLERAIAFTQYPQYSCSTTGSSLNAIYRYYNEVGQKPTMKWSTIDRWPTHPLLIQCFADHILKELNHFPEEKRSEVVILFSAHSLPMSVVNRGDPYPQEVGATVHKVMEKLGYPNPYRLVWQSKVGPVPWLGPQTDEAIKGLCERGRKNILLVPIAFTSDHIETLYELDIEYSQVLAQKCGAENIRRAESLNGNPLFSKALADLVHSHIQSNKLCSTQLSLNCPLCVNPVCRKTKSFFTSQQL

ABCB1B = ABCB1B (Mus musculus, UniProt P06795); assay: In situ drug profiling with lipid probes, ABCB1B in Neuro2a cells; type: cell-based
ABCB1B, sequence (P06795 whole entry): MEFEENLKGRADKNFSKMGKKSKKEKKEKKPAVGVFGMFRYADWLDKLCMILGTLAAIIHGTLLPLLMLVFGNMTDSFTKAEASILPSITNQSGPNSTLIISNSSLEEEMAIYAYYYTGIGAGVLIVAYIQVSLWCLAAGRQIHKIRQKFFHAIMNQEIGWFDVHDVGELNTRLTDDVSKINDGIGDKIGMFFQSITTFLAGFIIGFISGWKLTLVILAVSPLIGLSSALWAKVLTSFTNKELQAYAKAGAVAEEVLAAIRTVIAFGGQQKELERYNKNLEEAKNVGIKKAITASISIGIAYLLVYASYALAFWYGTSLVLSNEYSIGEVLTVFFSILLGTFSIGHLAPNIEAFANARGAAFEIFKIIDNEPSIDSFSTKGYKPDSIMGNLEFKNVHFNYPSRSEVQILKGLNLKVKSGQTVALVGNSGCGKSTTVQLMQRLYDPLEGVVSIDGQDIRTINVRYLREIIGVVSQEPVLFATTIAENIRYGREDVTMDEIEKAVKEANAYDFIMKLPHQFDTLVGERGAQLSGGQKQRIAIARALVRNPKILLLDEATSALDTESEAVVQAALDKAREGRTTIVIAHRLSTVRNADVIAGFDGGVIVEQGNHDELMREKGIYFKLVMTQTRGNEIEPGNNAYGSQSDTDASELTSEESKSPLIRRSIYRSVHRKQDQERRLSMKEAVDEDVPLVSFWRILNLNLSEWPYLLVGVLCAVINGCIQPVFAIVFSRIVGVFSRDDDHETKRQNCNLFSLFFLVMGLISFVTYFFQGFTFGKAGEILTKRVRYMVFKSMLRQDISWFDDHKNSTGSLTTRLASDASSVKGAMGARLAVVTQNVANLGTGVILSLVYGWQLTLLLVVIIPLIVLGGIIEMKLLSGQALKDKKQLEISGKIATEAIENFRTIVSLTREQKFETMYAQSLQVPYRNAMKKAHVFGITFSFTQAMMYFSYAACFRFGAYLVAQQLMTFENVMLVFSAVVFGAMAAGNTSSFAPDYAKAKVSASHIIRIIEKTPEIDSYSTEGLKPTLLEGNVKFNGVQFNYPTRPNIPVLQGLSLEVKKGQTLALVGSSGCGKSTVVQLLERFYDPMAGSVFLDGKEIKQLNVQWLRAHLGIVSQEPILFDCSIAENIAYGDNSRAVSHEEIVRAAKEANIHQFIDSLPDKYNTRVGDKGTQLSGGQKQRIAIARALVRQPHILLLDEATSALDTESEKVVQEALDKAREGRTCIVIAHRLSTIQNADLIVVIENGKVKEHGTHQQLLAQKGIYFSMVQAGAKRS

PTGR2 = PTGR2 (Mus musculus, UniProt Q8VDQ1); assay: In situ AEA-DA competition with lipid competitor AEA, PTGR2; type: cell-based; details: competitor 200 μM
PTGR2, sequence (Q8VDQ1 whole entry): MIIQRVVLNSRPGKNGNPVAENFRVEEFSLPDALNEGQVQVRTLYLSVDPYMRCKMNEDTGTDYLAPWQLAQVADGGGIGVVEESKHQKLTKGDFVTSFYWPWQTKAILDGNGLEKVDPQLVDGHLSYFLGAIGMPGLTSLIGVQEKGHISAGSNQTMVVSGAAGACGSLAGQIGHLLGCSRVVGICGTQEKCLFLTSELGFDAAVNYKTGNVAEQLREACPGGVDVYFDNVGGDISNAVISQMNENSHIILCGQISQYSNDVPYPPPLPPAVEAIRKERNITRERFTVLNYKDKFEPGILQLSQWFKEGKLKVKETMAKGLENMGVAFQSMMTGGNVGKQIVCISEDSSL

DHRS1 = DHRS1 (Mus musculus, UniProt Q99L04); assay: In situ AEA-DA competition with lipid competitor AEA, DHRS1; type: cell-based; details: competitor 200 μM
DHRS1, sequence (Q99L04 whole entry): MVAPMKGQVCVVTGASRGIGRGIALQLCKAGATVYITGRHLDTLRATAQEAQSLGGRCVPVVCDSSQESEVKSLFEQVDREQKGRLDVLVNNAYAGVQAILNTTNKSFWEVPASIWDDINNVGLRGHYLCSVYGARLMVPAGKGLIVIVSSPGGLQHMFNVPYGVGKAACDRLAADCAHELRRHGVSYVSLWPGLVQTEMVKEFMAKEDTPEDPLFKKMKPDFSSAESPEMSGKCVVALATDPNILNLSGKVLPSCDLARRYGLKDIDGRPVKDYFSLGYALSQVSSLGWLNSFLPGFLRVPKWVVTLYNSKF

Neuro2a cells [6] = assay: Targeted metabolite; type: cell-based, mouse; details: for elevations in NAEs (targeted MRM): 10 μM, 6 h
How it was run: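 Neuro2a cells were treated with test compound (10 μM) or DMSO for 6 h. Fatty acid amides (NAEs, NATs) were quantified by targeted MRM mass spectrometry. Mean ± SEM, n = 3-4 per group, compared against DMSO-treated cells.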

[7] = system: other AEA-DA-modified proteins; assay: Gel-based AEA-DA labeling of other proteins in HEK293T cell lysates; type: binding, human
[8] = system: A549 cells treated with PMA; assay: PMA-stimulated prostaglandin production in A549 cells; type: cell-based, human
NAMPT = NAMPT (Mus musculus, UniProt Q99KQ4); details: 25 μM, AEA-DA 5 μM, Neuro2a
[9] = target: endogenous FAAH in Neuro2a lysates (Mus musculus, UniProt O08914); assay: Inhibition of endogenous FAAH in Neuro2a lysates; type: biochemical; details: read-out: IC50 against endogenous FAAH in Neuro2a lysates
endogenous FAAH in Neuro2a lysates, sequence (O08914 whole entry): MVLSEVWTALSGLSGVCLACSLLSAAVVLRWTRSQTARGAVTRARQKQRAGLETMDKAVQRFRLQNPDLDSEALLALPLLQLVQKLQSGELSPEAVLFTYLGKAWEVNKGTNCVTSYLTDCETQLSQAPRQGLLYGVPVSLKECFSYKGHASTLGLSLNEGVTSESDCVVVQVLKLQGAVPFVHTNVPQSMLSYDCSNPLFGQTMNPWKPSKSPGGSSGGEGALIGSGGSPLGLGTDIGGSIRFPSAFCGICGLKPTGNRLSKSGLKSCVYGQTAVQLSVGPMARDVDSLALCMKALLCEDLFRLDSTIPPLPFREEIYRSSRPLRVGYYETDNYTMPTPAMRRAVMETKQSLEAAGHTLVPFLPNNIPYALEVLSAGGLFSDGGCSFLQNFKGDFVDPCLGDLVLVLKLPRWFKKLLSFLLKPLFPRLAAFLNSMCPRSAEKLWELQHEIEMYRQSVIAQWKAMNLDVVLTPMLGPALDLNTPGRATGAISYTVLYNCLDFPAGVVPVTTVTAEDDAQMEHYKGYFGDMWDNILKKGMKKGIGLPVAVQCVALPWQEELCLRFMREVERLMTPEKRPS

NUCB1 [10] = target: T3, NUCB1 (Mus musculus, UniProt Q02819); type: cell-based; details: Neuro2a cells; for reductions in lipid probe enrichment of NUCB1: 25 μM
T3 sequence (Q02819 26-459): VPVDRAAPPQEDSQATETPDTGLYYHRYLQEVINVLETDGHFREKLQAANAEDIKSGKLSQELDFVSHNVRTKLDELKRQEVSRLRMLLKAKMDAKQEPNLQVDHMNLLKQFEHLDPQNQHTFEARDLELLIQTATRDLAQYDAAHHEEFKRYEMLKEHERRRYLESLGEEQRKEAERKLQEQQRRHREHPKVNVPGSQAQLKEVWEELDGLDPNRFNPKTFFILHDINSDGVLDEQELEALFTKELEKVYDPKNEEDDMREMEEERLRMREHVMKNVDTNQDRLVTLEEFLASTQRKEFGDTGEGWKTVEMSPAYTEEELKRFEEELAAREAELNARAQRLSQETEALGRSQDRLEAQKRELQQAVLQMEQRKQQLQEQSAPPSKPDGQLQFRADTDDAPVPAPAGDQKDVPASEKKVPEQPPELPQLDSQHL

NUCB1 [11] = target: T2, NUCB1; type: binding; details: read-out: IC50, blockade of AEA-DA probe labeling of NUCB1; AEA-DA 5 μM; NUCB1 0.25 μM in HEK293T lysates 0.75 mg/mL
[12] = system: purified recombinant FAAH; assay: Inhibition of purified recombinant FAAH; type: biochemical; details: read-out: IC50 against purified recombinant FAAH
Neuro2a cells [13] = assay: Untargeted LC-MS lipidomic analysis of compound-treated Neuro2a cells; type: cell-based, mouse; details: 10 μM, 6 h, P < 0.0001
NUCB1 (aa 53-68) = NUCB1 (aa 53-68) (Mus musculus, UniProt Q02819); assay: isoTOP-ABPP mapping of AEA-DA-labeled NUCB1 peptide in Neuro2a cells; type: cell-based; details: 50 μM compound, AEA-DA 50 μM
How it was run: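 Neuro2a cells were co-treated with AEA-DA (50 μM) and DMSO or test compound (50 μM), then UV-irradiated. Probe-labeled proteins were CuAAC-conjugated to TEV-cleavable azide-biotin tags, isotopically light for DMSO samples and heavy for compound samples. Probe-modified peptides were mapped by isoTOP-ABPP LC-MS/MS.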

## CC(C(=O)O)c1ccc(-c2ccccc2)c(F)c1 (racemic) [(±)-flurbiprofen]
PTGS1
  competition of A-DA labeling of PTGS1: competitively blocked

## CCCCC/C=C\C/C=C\C/C=C\C/C=C\CCCC(=O)NCCCCCNC(=O)c1ccc(-c2c3ccc(=[N+](C)C)cc-3oc3cc(N(C)C)ccc23)c(C(=O)[O-])c1 [Fl-AEA]
[1]
  binding of probe to hNUCB1 (increase in FluoPol signal): bound

## CCCCC/C=C\C/C=C\C/C=C\C/C=C\CCCC(=O)O [AA, arachidonic acid]
NENF
  competition of AEA-DA probe labeling of recombinant NENF: competitively blocked
NUCB1 [2]
  blockade of AEA-DA probe labeling of recombinant NUCB1 by lipids: preferentially blocked
[1]; 20 μM competitor, Fl-AEA 0.5 μM, NUCB1 1.0 μM
  suppression of FluoPol signal by competitive lipid: significantly suppressed
[1]; Fl-AEA 0.5 μM, NUCB1 1.0 μM
  suppression of the NUCB1-FluoPol signal by lipids: Concentration-dependent suppression

## C=CCN(C)CCCCCCOc1ccc(C(=O)c2ccc(Br)cc2)c(F)c1 [Ro 48-8071]
EBP
  competition of EBP: prominent off-targets
[3]
  blockade of AEA-DA probe labeling of recombinant TMEM97: block
LSS
  competition of LSS: fully competed
TMEM97; 5 μM drug
  competition of TMEM97: prominent off-targets

## CS(=O)(=O)c1ccc(C2=C(c3ccccc3)C(=O)OC2)cc1 [rofecoxib]
[4]
  reduction in A-DA labeling of AKR1B8: strong reductions
[5]
  conversion of exogenous AEA to PGF2α-EA: blocked
PTGS2
  competition of A-DA labeling of PTGS2: disrupted

## COc1cc2c(cc1OC)CN(CCc1ccc(NC(=O)c3cccc4c(=O)c5cccc(OC)c5[nH]c34)cc1)CC2 [elacridar]
[3]
  blockade of AEA-DA probe labeling of recombinant TMEM97: block
Ferrochelatase (FECH)
  concentration blocking arachidonoyl probe labeling of FECH (as low as): ≤ 0.5 µM
ABCB1B
  concentration blocking arachidonoyl probe labeling of ABCB1B (as low as): ≤ 0.5 µM
TMEM97
  concentration blocking arachidonoyl probe labeling of TMEM97 (as low as): ≤ 0.5 µM

## CCCCC/C=C\C/C=C\C/C=C\C/C=C\CCCC(=O)NCCO [AEA, N-arachidonoyl ethanolamine]
PTGR2
  competition of PTGR2 probe labeling: competed
NUCB1 [2]
  blockade of AEA-DA probe labeling of recombinant NUCB1 by lipids: preferentially blocked
[1]; Fl-AEA 0.5 μM, NUCB1 1.0 μM
  suppression of the NUCB1-FluoPol signal by lipids: Concentration-dependent suppression
DHRS1
  competition of DHRS1 probe labeling: competed

## CCCCC/C=C\C/C=C\C/C=C\C/C=C\CCCC(=O)OC(CO)CO [2-AG, 2-arachidonoyl glycerol]
NUCB1 [2]
  blockade of AEA-DA probe labeling of recombinant NUCB1 by lipids: preferentially blocked
[1]; Fl-AEA 0.5 μM, NUCB1 1.0 μM
  suppression of the NUCB1-FluoPol signal by lipids: Concentration-dependent suppression

## O=C(Nc1cccnn1)N1CCC(=Cc2cccc(Oc3ccc(C(F)(F)F)cn3)c2)CC1 [PF-7845]
Neuro2a cells [6]
  cellular concentrations of NAEs and NATs: elevated

## C=CC1=C(C)c2cc3[nH]c(cc4nc(cc5[nH]c(cc1n2)c(C)c5CCC(=O)O)C(CCC(=O)O)=C4C)c(C)c3C=C [Pp-IX, protoporphyrin IX]
NENF
  competition of AEA-DA probe labeling of recombinant NENF: inhibited

## C=CC1=C(C)c2cc3[n-]c(cc4[n-]c(cc5nc(cc1n2)C(C)=C5C=C)c(C)c4CCC(=O)O)c(CCC(=O)O)c3C.[Cl-].[Fe+3] [hemin]
NENF
  competition of AEA-DA probe labeling of recombinant NENF: inhibited
[7]; NENF-transfected HEK293T lysates
  effect on other AEA-DA-modified proteins detected by SDS-PAGE: unaffected

## O=C(/C=C/c1cccnc1)NCCCCC1CCN(C(=O)c2ccccc2)CC1 [FK-866]
ABCB1B; 25 μM, AEA-DA 5 μM, Neuro2a
  competition of probe-labeling of ABCB1B: competed
[8]
  PMA-stimulated generation of PGE2: no effect
  PMA-stimulated generation of TXB2: complete suppression
NAMPT
  competition of probe-labeling of NAMPT: competed

## CN1CCN(C(=O)c2c(-c3ccccc3)c3cc([N+](=O)[O-])ccc3n2C)CC1 [KML110]
[9]
  IC50: > 100 µM
NUCB1 [10]
  reductions in lipid probe enrichment of NUCB1: 3-5 fold
NUCB1 [11]
  IC50: 9.6 µM
Neuro2a cells [6]
  cellular concentrations of NAEs and NATs: elevated
  elevations in NAEs (targeted MRM): elevations
[5]
  conversion of exogenous AEA to PGF2α-EA: suppress
[12]
  IC50: > 100 µM

## CN1CCN(C(=O)c2[nH]c3ccc([N+](=O)[O-])cc3c2-c2ccccc2)CC1 [MJN228]
[9]
  IC50: > 100 µM
NUCB1 [10]; 10 μM, AEA-DA 5 μM
  selectivity for NUCB1 among ∼400 AEA-DA probe targets: most competed protein
NUCB1 [10]
  reductions in lipid probe enrichment of NUCB1: 3-5 fold
  concentration inhibiting lipid probe binding to NUCB1 (as low as): ≤ 10 µM
  concentration of near-maximal inhibition of lipid probe binding to NUCB1: ~25 µM
NUCB1 [11]
  IC50: 3.3 µM
Neuro2a cells [6]
  cellular concentrations of NAEs and NATs: elevated
  elevations in NAEs (targeted MRM): elevations
[5]
  conversion of exogenous AEA to PGF2α-EA: suppress
[12]
  IC50: > 100 µM
[7]; HEK293T cell lysates
  disruption of other arachidonoyl probe-protein interactions: did not appear to disrupt
Neuro2a cells [13]
  elevation of metabolites (NAEs and NATs) versus DMSO: ≥ 2 fold
NUCB1 (aa 53-68)
  reduction of signals of AEA-DA-labeled NUCB1 peptide (aa 53-68): > 5 fold
